Experimental data taken from ChEMBL document CHEMBL1255196, “Radiosensitization of cancer cells by hydroxychalcones” (2010).
Calls of active or inactive are those of the source. The rule behind the calls is not given here.

Experiments:
[1] = test system: HT-29; assay: Phototoxicity against human HT-29 cells at 10 uM irradiated with 4 Gy/min; type: functional, cell-based
[2] = test system: Nucleic Acid; assay: Induction of Hsf1 DNA binding affinity in human HT-29 cells at 8 uM after 2 hrs; type: cell-based
Summary of the method: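 HT-29 cells were incubated with drug for 2 hr at 37°C (30 min is also stated for the treatment) and nuclear protein was extracted. Gel shift assay used a 32P-labelled rat Hsp70 heat shock element oligomer. Hsf1 identity was confirmed by antibody supershift.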

[3] = test system: HT-29; assay: Cytotoxicity against human HT-29 cells assessed as plating efficiency at 10 uM; type: functional
Summary of the method: (§1)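 Colony formation assay of HT-29 cells exposed to drug or DMSO for 2 hr. Plating efficiency defined non-toxic concentrations, meaning plating efficiency above 80%. After 10 to 14 days colonies were fixed in 3:1 methanol/acetic acid for 15 min, stained with 0.5% crystal violet in methanol for 15 min, and counted to give percent survival.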

[4] = test system: HT-29; assay: Induction in heat-induced cell killing in human HT-29 cells; type: functional, cell-based
Summary of the method: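 HT-29 cells were treated with drug or DMSO and heated at 41°C for 2 hr. Medium was then replaced and cells grown 10-14 days. Colonies were stained and counted. Four flasks per condition.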

[5] = test system: HT-29; assay: Cytotoxicity against human HT-29 cells assessed as plating efficiency at 25 uM; type: functional; summary of the method: as §1
[6] = test system: HT-29; assay: Cell cycle arrest in photoirradiated human HT-29 cells assessed as accumulation at subG0 phase after 48 hrs; type: functional, cell-based
Summary of the method: (§2)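 They were fixed by adding cold 70% ethanol, washed in PBS, and stained with propidium iodide plus RNase for 30-45 min at 37°C. Flow cytometry scored polyploidy and sub-G0 cells 48 hr after irradiation.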

[7] = test system: HT-29; assay: Phototoxicity against human HT-29 cells assessed as polyploidy formation at 10 uM irradiated with 4 Gy/min; type: functional, cell-based; summary of the method: as §2
[8] = test system: HT-29; assay: Phototoxicity against human HT-29 cells irradiated with 2 Gy/min; type: functional, cell-based

| SMILES | Activity [1] | Activity [2] | Activity [3] | Activity [4] | Activity [5] | Activity [6] | Activity [7] | Activity [8] |
| --- | --- | --- | --- | --- | --- | --- | --- | --- |
| O=C(/C=C/c1ccccc1O)c1ccccc1O | Active | Active | >80% | Active |  |  |  |  |
| O=C(/C=C/c1ccccc1)c1cc(O)ccc1O | Active | Active |  |  | >80% | Active | Active | Dose-dependent effect |
